The source made the active and inactive calls. The rule behind the calls is not given here.
Columns and labels:
OVCAR-3 = assay: Cytotoxicity against human OVCAR3 cells after 48 hrs by SRB assay; assay type: functional; conditions: for GI50: OVCAR-3, 48 h
Procedure, shortened: (§1)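 NCI-60 human cancer cell line screen. Five-concentration testing across 0.01 to 100 μM, done only for compounds selected from a one-concentration preliminary test. Read-out was GI50.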

HOP-62 = assay: Cytotoxicity against human HOP62 cells after 48 hrs by SRB assay; assay type: functional; conditions: for GI50: HOP-62, 48 h; procedure, shortened: as §1
SF-539 = assay: Cytotoxicity against human SF539 cells after 48 hrs by SRB assay; assay type: functional; conditions: for GI50: SF-539, 48 h; procedure, shortened: as §1
UACC-62 = assay: Cytotoxicity against human UACC62 cells after 48 hrs by SRB assay; assay type: functional; conditions: for GI50: UACC-62, 48 h; procedure, shortened: as §1
[1] = target: T1, Tyrosyl-DNA phosphodiesterase 2 (Homo sapiens, UniProt O95551); assay: (§2) Inhibition of recombinant human Tdp2 assessed as decrease in alpha 32P-cordycepin-3'-labeled DNA breaks after 15 mins by PAGE analysis
T1 sequence (O95551 whole entry): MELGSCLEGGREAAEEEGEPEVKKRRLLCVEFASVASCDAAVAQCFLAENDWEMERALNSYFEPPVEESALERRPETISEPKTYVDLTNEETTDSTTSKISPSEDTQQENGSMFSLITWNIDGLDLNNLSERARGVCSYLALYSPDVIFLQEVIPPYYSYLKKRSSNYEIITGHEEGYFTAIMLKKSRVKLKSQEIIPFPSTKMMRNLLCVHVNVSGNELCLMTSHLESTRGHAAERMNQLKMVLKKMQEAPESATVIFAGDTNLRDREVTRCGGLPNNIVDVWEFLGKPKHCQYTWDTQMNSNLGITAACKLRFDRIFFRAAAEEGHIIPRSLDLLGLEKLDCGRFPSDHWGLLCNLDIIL
Procedure, shortened: (§3)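 The substrate was the 18-mer single-stranded TY18 oligo, α32P-cordycepin-3′-labeled, at 1 nM, with 25 pM recombinant human Tdp2. Products were run on 16% denaturing PAGE.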

[2] = target: T2, Tyrosyl-DNA phosphodiesterase 2 (Homo sapiens) (UniProt O95551); assay: as §2; procedure, shortened: as §3
T2 sequence (whole entry): T1 sequence (O95551 whole entry)

SN12C = assay: Cytotoxicity against human SN12C cells after 48 hrs by SRB assay; assay type: functional; procedure, shortened: as §1
[3] = target: T3, DNA topoisomerase 1 (Homo sapiens) (UniProt P11387); assay: Inhibition of recombinant Top1 (unknown origin) assessed as increase in [32P]-DNA breaks at 0.1 to 100 uM after 20 mins by PAGE analysis
T3 sequence (whole entry): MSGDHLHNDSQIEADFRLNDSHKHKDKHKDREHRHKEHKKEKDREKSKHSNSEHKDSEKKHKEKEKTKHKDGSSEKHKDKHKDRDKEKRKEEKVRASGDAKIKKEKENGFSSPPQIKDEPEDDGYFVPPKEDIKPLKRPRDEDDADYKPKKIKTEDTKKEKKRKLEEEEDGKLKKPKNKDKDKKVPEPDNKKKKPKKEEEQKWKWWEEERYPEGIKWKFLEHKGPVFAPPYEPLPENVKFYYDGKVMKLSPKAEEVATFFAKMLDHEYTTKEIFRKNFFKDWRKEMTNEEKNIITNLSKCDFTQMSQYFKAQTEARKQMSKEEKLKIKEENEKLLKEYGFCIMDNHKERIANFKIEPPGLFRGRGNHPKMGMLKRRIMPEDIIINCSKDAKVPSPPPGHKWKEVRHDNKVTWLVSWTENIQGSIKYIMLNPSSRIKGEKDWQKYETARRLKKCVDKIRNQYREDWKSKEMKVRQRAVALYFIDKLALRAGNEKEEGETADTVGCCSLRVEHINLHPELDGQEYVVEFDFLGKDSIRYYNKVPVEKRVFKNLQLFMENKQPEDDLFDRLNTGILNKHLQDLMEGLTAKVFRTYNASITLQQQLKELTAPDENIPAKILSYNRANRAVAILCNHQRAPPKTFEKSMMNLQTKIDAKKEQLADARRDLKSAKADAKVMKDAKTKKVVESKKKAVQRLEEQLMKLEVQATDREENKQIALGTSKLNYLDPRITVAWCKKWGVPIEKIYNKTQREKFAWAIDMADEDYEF
Procedure, shortened: (§4)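 The substrate was a 3′-32P 117-bp oligonucleotide holding Top1 cleavage sites, at about 2 nM, with recombinant Top1. Compounds were tested at 0.1, 1.0, 10 and 100 μM. Reactions were stopped with 0.5% SDS and run on 20% denaturing PAGE.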

[4] = target: Tyrosyl-DNA phosphodiesterase 1 (Homo sapiens, UniProt Q9NUW8); assay: Inhibition of recombinant Tdp1 (unknown origin) assessed as decrease in hydrolysis of phosphodiester linkage between tyrosine residue and the 3' end of 5'-[32P]-DNA after 15 mins by PAGE analysis
Sequence of Tyrosyl-DNA phosphodiesterase 1 (Q9NUW8 whole entry): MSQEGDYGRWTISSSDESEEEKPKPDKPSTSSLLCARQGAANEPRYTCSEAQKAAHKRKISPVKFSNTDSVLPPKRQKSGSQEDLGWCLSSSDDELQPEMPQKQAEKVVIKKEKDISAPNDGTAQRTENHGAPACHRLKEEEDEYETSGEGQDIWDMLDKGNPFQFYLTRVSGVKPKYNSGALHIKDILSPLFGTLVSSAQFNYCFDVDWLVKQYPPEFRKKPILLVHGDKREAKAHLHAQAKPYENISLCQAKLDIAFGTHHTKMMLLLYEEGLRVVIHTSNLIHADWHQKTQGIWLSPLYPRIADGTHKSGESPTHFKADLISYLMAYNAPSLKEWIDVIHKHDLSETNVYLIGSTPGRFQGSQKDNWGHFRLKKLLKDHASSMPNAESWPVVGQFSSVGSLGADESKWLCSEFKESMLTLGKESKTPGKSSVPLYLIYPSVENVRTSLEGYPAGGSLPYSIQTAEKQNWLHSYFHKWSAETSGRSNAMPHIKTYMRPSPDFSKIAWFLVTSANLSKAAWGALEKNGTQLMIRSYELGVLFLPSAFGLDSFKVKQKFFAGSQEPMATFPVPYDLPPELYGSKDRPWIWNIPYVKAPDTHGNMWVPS
Procedure, shortened: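 The substrate was 5′-32P single-stranded oligo N14Y carrying a 3′-phosphotyrosine, at 1 nM, with 10 pM recombinant Tdp1. Products were run on 16% denaturing PAGE with phosphorimaging.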

MCF7 = assay: Cytotoxicity against human MCF7 cells after 48 hrs by SRB assay; assay type: functional; conditions: for GI50: MCF7, 48 h; procedure, shortened: as §1
PBMC = assay: Induction of DNA damage in human PBMC assessed as formation of gamma-H2AX foci at 100 to 1000 nM after 2 hrs by DAPI staining-based confocal microscopy; assay type: cell-based; conditions: 1 µM
Procedure, shortened: (§5)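 Freshly purified human PBMCs (from healthy donors) or CCRF-CEM leukemia cells were used at 2 mil/mL in RPMI 1640 with 10% FBS, penicillin and streptomycin. Cells were dosed at 100 nM and 1 μM for 2 h at 37 °C. They were then fixed in 2% paraformaldehyde, cytospun and blocked in 5% BSA. Staining used anti-γ-H2AX with an Alexa 488 secondary and DAPI, and foci were imaged by confocal microscopy.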

CCRF-CEM = assay: Induction of DNA damage in human CCRF-CEM cells assessed as formation of gamma-H2AX foci at 100 to 1000 nM after 2 hrs by DAPI staining-based confocal microscopy; assay type: functional, cell-based; procedure, shortened: as §5
[5] = target: T3, DNA topoisomerase 1 (Homo sapiens); assay: Inhibition of recombinant Top1 (unknown origin) assessed as increase in [32P]-DNA breaks after 20 mins by PAGE analysis; procedure, shortened: as §4
[6] = target: T3, DNA topoisomerase 1 (Homo sapiens); assay: Poison activity at recombinant Top1 (unknown origin) assessed as inhibition of [32P]-DNA religation in drug-DNA-Top1 ternary complex at 0.1 to 10 uM after 20 mins by PAGE analysis; procedure, shortened: as §4
[7] = target: T3, DNA topoisomerase 1 (Homo sapiens); assay: Suppressor activity at recombinant Top1 (unknown origin) assessed as decrease in [32P]-DNA breaks at 100 uM after 20 mins by PAGE analysis; procedure, shortened: as §4
[8] = target: T3, DNA topoisomerase 1 (Homo sapiens); assay: Inhibition of recombinant Top1 (unknown origin) assessed as increase in [32P]-DNA breaks at 1 uM after 20 mins by PAGE analysis; procedure, shortened: as §4

Row | SMILES | GI50 (OVCAR-3) | GI50 (HOP-62) | GI50 (SF-539) | GI50 (UACC-62) | IC50 [1] | inhibition [2] | GI50 (SN12C) | inhibition [3] | IC50 [4] | inhibition [4] | GI50 (MCF7) | Activity (PBMC) | Activity (CCRF-CEM) | inhibition [5] | further results
1 | COc1cnc2c(c1)C(=O)c1c-2n(CCCNCCN2CCOCC2)c(=O)c2cc([N+](=O)[O-])ccc12 | 315 nM | 150 nM | 311 nM | 44 nM | 37000 to 111000 nM | Dose-dependent effect | 80 nM | Active | 12000 to 37000 nM | Dose-dependent effect | 32 nM | – | – | – | –
2 | CC[C@@]1(O)C(=O)OCc2c1cc1n(c2=O)Cc2cc3ccccc3nc2-1 [CAMPTOTHECIN] | – | < 10 nM | < 10 nM | < 10 nM | – | – | – | – | – | – | 13 nM | Non-Toxic | Active | – | –
3 | COc1cnc2c(c1)C(=O)c1c-2n(CCCBr)c(=O)c2cc([N+](=O)[O-])ccc12 | 248 nM | 58 nM | 279 nM | 82 nM | 37000 to 111000 nM | Dose-dependent effect | 269 nM | – | 12000 to 37000 nM | Dose-dependent effect | 46 nM | – | – | Active | –
4 | COc1cnc2c(c1)C(=O)c1c-2n(CCCNC2=NCCS2)c(=O)c2cc([N+](=O)[O-])ccc12 | 137 nM | 14 nM | 36 nM | < 10 nM | 12000 to 37000 nM | Dose-dependent effect | < 10 nM | Active | 1000 to 12000 nM | Dose-dependent effect | < 10 nM | Non-Toxic | Active | – | Activity [6]: Active; Activity [7]: Active
5 | COc1cnc2c(c1)C(=O)c1c-2n(CCCN2CCN(CCO)CC2)c(=O)c2cc([N+](=O)[O-])ccc12 | 1460 nM | 2760 nM | 1700 nM | 1220 nM | > 111000 nM | Dose-dependent effect | – | – | > 111000 nM | Dose-dependent effect | 142 nM | – | – | Active | –
6 | COc1cnc2c(c1)C(=O)c1c-2n(CCCN2CCNCC2)c(=O)c2cc([N+](=O)[O-])ccc12 | 1190 nM | 65 nM | 355 nM | 175 nM | 37000 to 111000 nM | Dose-dependent effect | 230 nM | – | 12000 to 37000 nM | Dose-dependent effect | 36 nM | – | – | Active | –
7 | CCNCCCn1c2c(c3ccc([N+](=O)[O-])cc3c1=O)C(=O)c1cc(OC)cnc1-2 | 62 nM | 107 nM | 70 nM | 27 nM | 37000 to 111000 nM | Dose-dependent effect | 53 nM | Active | 1000 to 12000 nM | Dose-dependent effect | 19 nM | Non-Toxic | Active | – | –
8 | COc1cnc2c(c1)C(=O)c1c-2n(CCCN2CCN(C)CC2)c(=O)c2cc([N+](=O)[O-])ccc12 | 171 nM | 81 nM | 191 nM | 183 nM | 12000 to 37000 nM | Dose-dependent effect | 214 nM | – | 12000 to 37000 nM | Dose-dependent effect | 16 nM | – | – | Active | –
9 | CNCCCn1c2c(c3ccc([N+](=O)[O-])cc3c1=O)C(=O)c1cc(OC)cnc1-2 | 174 nM | 30 nM | 51 nM | 20 nM | 37000 to 111000 nM | Dose-dependent effect | 46 nM | – | 1000 to 12000 nM | Dose-dependent effect | 1060 nM | – | – | Active | –
10 | COc1cnc2c(c1)C(=O)c1c-2n(CCCN2CCC(N)CC2)c(=O)c2cc([N+](=O)[O-])ccc12 | – | – | – | – | 1000 to 12000 nM | Dose-dependent effect | – | – | 1000 to 12000 nM | Dose-dependent effect | – | Non-Toxic | Active | Active | Activity (OVCAR-3): inactive; Activity (HOP-62): inactive; Activity (SF-539): inactive; Activity (UACC-62): inactive; Activity (SN12C): inactive; Activity (MCF7): inactive
11 | COc1cnc2c(c1)C(=O)c1c-2n(CCCN2CCCC2)c(=O)c2cc([N+](=O)[O-])ccc12 | 59 nM | < 10 nM | 31 nM | 15 nM | 37000 to 111000 nM | Dose-dependent effect | 36 nM | – | 1000 to 12000 nM | Dose-dependent effect | < 10 nM | – | – | Active | –
12 | COc1cnc2c(c1)C(=O)c1c-2n(CCCNC(C)C)c(=O)c2cc([N+](=O)[O-])ccc12 | 82 nM | 85 nM | 51 nM | 19 nM | 37000 to 111000 nM | Dose-dependent effect | 39 nM | Active | 12000 to 37000 nM | Dose-dependent effect | 12 nM | Non-Toxic | Active | – | –
13 | COc1cc2c3c(n(CCCNCCO)c(=O)c2cc1OC)-c1cc2c(cc1C3=O)OCO2 [LMP-744] | – | – | 40 nM | – | 1000 to 12000 nM | – | – | – | 12000 to 111000 nM | – | – | – | – | – | inhibition [8]: Active

— ChEMBL document CHEMBL4007513, “Synthesis and Biological Evaluation of the First Triple Inhibitors of Human Topoisomerase 1, Tyrosyl-DNA Phosphodiesterase 1 (Tdp1), and Tyrosyl-DNA Phosphodiesterase 2 (Tdp2)” (J Med Chem, 2017)
